This is a sample that favours compounds with a hit; in the whole collection about 2% have one here.
RAD52 anneal inh: RAD52 (human) annealing inhibition; P43351; recombinant RAD52 DNA annealing, FRET fluorescence; inhibition, % at 18.7 µM; actives 0.46% (n = 360,000);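 active = every replicate showing at least 50% inhibition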
PglD DTNB: inhibitors of Campylobacter jejuni PglD acetyltransferase; AID 602405; actives 0.098% (n = 360,000); purified PglD enzyme, DTNB colorimetric CoA detection; inhibition, % at 12.5 µM; in the data active = inhibition above about 16%, passing the limit was not always enough
E-sel inducer: induces E-selectin expression in human endothelial cells; P16581; AID 686992; HUVEC E-selectin immunofluorescence imaging; normalized: neutral wells 0, TNF-alpha wells 100; actives 0.37% (n = 260,000); activation, % at 7.58 µM;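 active = mean E-selectin-positive cell signal at least 10% of the positive control, reached in at least 60% of replicates, without over 20% cell loss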
Target sequence (P16581 whole entry, looked up): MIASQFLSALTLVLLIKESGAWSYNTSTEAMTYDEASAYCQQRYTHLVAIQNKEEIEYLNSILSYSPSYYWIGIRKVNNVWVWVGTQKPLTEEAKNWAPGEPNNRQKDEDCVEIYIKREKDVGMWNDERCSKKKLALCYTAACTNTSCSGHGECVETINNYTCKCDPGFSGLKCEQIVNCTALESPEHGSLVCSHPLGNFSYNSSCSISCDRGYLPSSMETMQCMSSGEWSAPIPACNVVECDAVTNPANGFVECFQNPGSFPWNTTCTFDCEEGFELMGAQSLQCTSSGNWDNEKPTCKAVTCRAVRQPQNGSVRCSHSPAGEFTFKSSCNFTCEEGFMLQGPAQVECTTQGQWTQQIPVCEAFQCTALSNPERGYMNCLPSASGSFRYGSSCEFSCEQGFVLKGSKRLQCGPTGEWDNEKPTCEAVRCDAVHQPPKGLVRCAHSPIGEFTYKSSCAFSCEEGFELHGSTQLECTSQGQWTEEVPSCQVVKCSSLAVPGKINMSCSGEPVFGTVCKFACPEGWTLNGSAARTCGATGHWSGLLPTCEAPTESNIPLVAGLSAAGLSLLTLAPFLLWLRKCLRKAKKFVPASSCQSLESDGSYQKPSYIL
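Test system – human umbilical vein endothelial cells (HUVEC), E-selectin induction · Input – 3,000 HUVEC seeded per well · Buffer or medium – EGM-2, gelatin · Compound dosing – single-point compound dose · Detection – immunofluorescence imaging · Measure – percent E-selectin-positive cells · Controls – TNF-alpha high, DMSO low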
RAD54 inh: RAD54 (human) branch migration inhibition | inhibition, % at 10.4 µM | AID 602329 | actives 0.14% (n = 360,000) | RAD54 Holliday junction branch migration, FAM/BHQ fluorescence;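 active = mean normalized replicate activity at least 40 and at least half of replicates scoring 40 or more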;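 note: 0% = median of neutral control wells and 100% = median of positive control wells; inhibitors cause a drop in the FAM fluorescence signal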
Ecoli rRNA inh: selective bacterial rRNA inhibition in E. coli | actives 1.6% (n = 350,000) | GFP signal change (wild-type ribosome), % (no concentration beside the values) | E. coli WT GFP vs humanized-ribosome RFP mutants, fluorescence, 24 h; hits give low values; DMSO median 0, no signal -100;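 active = significant combined selectivity score with lowered wild-type GFP, culture density cut under 30%, mutant RFP and density less affected; inactive = any of these conditions unmet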
XiGFP reactiv: activators of X-chromosome reactivation in mouse fibroblasts | XiGFP mouse fibroblasts, % GFP-positive cells imaging, 3 d; cells co-treated with 5-aza-dC sensitizer; scaled so ellipticine positive control = 100% | activation, % at 7.58 µM | actives 0.055% (n = 360,000);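 active = mean normalized replicate activation at least 10% and every replicate at or above 10%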;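 note: 0% = median of on-plate neutral control wells and 100% = ellipticine 6 µM median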
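material = 68-5-11 XiGFP fibroblast line | medium = DMEM plus 5-aza-dC sensitizer | schedule = 3 days compound exposure | benchmarks = positive control ellipticine, 6 µM final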
* marks the source's active call; other numbers are inactive results; ? = inconclusive; · = no result shown.

SMILES	RAD52 anneal inh	PglD DTNB	E-sel inducer	RAD54 inh	Ecoli rRNA inh	XiGFP reactiv
O=C(C[C@@H]1C=C[C@H](NC(=O)c2ccncc2)[C@@H](CO)O1)Nc1ccccc1	-24.6	·	0.4	·	2.5	0.0
CC(C)Cc1nc2ccccc2n1CCc1ccccc1	-20.1	·	·	·	·	0.0
O=S(=O)(c1ccccc1)N1C[C@@H]2[C@H](c3ccccc31)[C@@H](CO)N2Cc1ccc(F)cc1	7.4	-2.2	-0.4	-0.7	-56.1	0.1
Cc1ccc(S(=O)(=O)CC(=O)c2cc(C)c(O)c(C)c2)cc1	-16.2	-1.5	-0.1	-2.5	-24.0*	0.2
Cc1ccc(S(=O)(=O)Nc2ccc3c(c2)CC(=O)N([C@@H](C)CO)C[C@H](C)[C@H](CN(C)S(=O)(=O)c2ccc(F)cc2)O3)cc1	·	-0.5	-0.3	-2.9	2.3	-0.7
COc1ccc(C)cc1NCc1cc(=O)oc2cc(-c3ccccc3)c(O)cc12	·	·	·	·	·	0.4
Cc1ccc2ccccc2c1CSc1nc(N)nc2c1ncn2CC(C)C	-5.9	·	-0.3	·	-29.8*	0.0
COc1ccc(CC2(CO)COc3ccccc3C2=O)cc1 (stereo unspecified)	-6.7	·	·	·	-28.5*	0.2
CCC(=O)Nc1ccc2c(c1)OC[C@@H](C)N(Cc1ccccc1OC)C[C@H](C)[C@@H](OC)CN(C)C2=O	-1.3	-2.0	0.3	-7.8	-1.0	0.0
CC(C)CNC(=S)N1CCC(c2nc(-c3ccc(F)cc3)no2)CC1	-20.2	10.4	0.2	-6.9	-25.6*	-0.1
O=C(C[C@@H]1CC[C@H]2[C@@H](COC[C@H](O)CN2Cc2ccccc2)O1)NCCCN1CCOCC1	11.7	0.5	0.0	1.4	0.0	0.0
COc1cccc(N2C(=O)C3C(C2=O)C3(c2ccccc2)c2ccccc2)c1 (stereo unspecified)	1.4	8.7	0.1	-6.7	-33.0*	-0.1
O=c1c(C(c2c(O)nc3n(c2=O)CCS3)c2cccc3ccccc23)c(O)nc2n1CCS2	·	4.4	·	54.5*	·	·
CN(C)C(=O)C[C@@H]1C[C@@H]2c3cc(NC(=O)Nc4ccccc4)ccc3O[C@@H]2[C@H](CO)O1	·	0.1	-0.5	0.3	-0.4	-0.1
CCOC(=O)c1sc(=S)n(C)c1NC(=O)c1cccc(Br)c1	-10.4	3.5	19.8	-2.1	-48.7*	0.0
CC(=O)NCCCC(=O)NN1C(=S)N(Cc2ccccc2)C(=O)C1CC(=O)Nc1cccc(C)c1 (stereo unspecified)	-18.3	·	·	·	-21.6*	0.0
O=C(CN1C(=O)c2ccccc2S1(=O)=O)NCCSCc1c(F)cccc1Cl	-16.0	5.5	·	-2.5	-29.5*	0.3
O=C(NCC[C@H]1CC[C@H](NC(=O)c2ccc3c(c2)OCO3)[C@@H](CO)O1)Nc1ccc(Cl)cc1	13.2	0.2	0.6	-3.4	-10.6	-0.7
COc1ccc(C(=O)c2cn[nH]c2-c2cc(Cl)ccc2O)cc1	·	0.1	·	-3.0	·	·
O=C(C[C@H]1C=C[C@@H](NC(=O)C2CC2)[C@H](CO)O1)NCCCN1CCOCC1	0.9	2.3	4.5	0.4	2.9	0.3
C[C@@H]1CN([C@H](C)CO)C(=O)Cc2cc(NC(=O)Nc3cccc4ccccc34)ccc2O[C@H]1CN(C)S(=O)(=O)c1ccccc1	-7.9	5.2	0.2	1.7	-0.1	-0.2
CC(=O)Nc1ccc(-c2ccnc3c2CC(C(=O)NCc2ccc(N4CCN(C)CC4)cc2)O3)cc1 (stereo unspecified)	35.4	1.6	0.6	31.1	0.2	0.1
COc1ccc(C=O)cc1COc1ccc([N+](=O)[O-])c(C)c1	-15.8	8.0	368.5*	-0.3	3.7	0.0
CN(CC(=O)Nc1cccc(F)c1)C(=O)CN1c2cccc3cccc(c23)S1(=O)=O	-22.1	1.8	-1.4	12.2	-40.4*	0.3
COc1ccc(CN(C)C[C@H]2OCCCC[C@H](C)Oc3ccc(NC(=O)Nc4ccc(C(F)(F)F)cc4)cc3C(=O)N([C@H](C)CO)C[C@@H]2C)cc1	52.9*	-5.0	0.4	10.1	-4.8	0.0
SMILES	RAD52 anneal inh	PglD DTNB	E-sel inducer	RAD54 inh	Ecoli rRNA inh	XiGFP reactiv
COc1ccc(N2CCN(C(=O)c3ccc(SC)cc3OC)CC2)cc1	-3.5	·	·	·	-2.0	-0.1
Cc1ccc(Sc2ncccc2C(=O)O)cc1C	-4.8	·	·	·	12.2	-0.3
CCC(=O)NC[C@@H]1[C@H](c2ccc(-c3cccc(F)c3)cc2)[C@@H](CO)N1C(=O)CC	·	-0.8	-0.4	-8.3	-3.3	0.0
O=[N+]([O-])c1ccc(/C=C/C2=NN(c3ccccc3)C(c3ccco3)C2)cc1 (stereo unspecified)	·	-0.5	·	-13.9	·	89.0*
C[C@@H]1CN([C@@H](C)CO)C(=O)c2cccc(NC(=O)CCCCCC(=O)Nc3ccccc3N)c2O[C@@H]1CN(C)Cc1ccccc1	-1.9	·	-0.1	·	-0.4	0.2
C[C@@H]1CCCCO[C@H](CN(C)C(=O)Nc2ccccc2)[C@H](C)CN([C@@H](C)CO)C(=O)c2cc(NC(=O)Nc3ccc4c(c3)OCO4)ccc2O1	21.2	3.0	0.0	-1.3	-0.5	0.0
CCCN(C)C[C@@H]1Oc2ncc(-c3ccccc3)cc2C(=O)N([C@H](C)CO)C[C@@H]1C	13.2	5.4	89.8*	2.3	2.4	-0.1
COc1cccc(CN(Cc2cccnc2)S(=O)(=O)c2ccc(-n3cnnn3)c(C)c2)c1	-4.7	-2.4	·	-5.6	-24.8*	·
Cc1cccc2c1NC(=O)C2=Nc1ccc(Cl)cc1	-21.3	-3.1	·	5.0	-19.4*	0.0
O=C(/C=C/c1ccccc1)N(Cc1cccc(Cl)c1)C1CCS(=O)(=O)C1 (stereo unspecified)	-7.1	·	3.2	·	-35.4*	0.4
C[C@H](CO)N1C[C@H](C)[C@@H](CN(C)Cc2ccc(Oc3ccccc3)cc2)Oc2ccc(NC(=O)Nc3ccc(C(F)(F)F)cc3)cc2CC1=O	·	1.5	35.8*	1.2	1.5	-0.1
CCN1/C(=C/C=C/c2sc3ccccc3[n+]2CC)Sc2ccccc21	·	-1.8	·	?	·	·
C[C@@H]1CN([C@@H](C)CO)S(=O)(=O)c2ccc(-c3ccccc3)cc2O[C@H]1CN(C)C(=O)c1ccc2c(c1)OCO2	15.9	7.9	0.3	2.8	-10.5	0.7
Cc1ccc(/C(=N/Nc2ncnc3ccccc23)C(=O)O)cc1	-22.6	0.4	51.3*	0.0	-2.7	0.2
C[C@H]1CN([C@@H](C)CO)C(=O)c2cccc(NC(=O)Nc3ccc(F)cc3)c2O[C@@H]1CN(C)S(=O)(=O)c1cn(C)cn1	·	·	0.1	·	-0.4	0.0
COc1ccc(NC(=O)Nc2ccc3c(c2)C(=O)N([C@H](C)CO)C[C@H](C)[C@H](CN(C)Cc2ccc(C(F)(F)F)cc2)OCCCC[C@@H](C)O3)cc1	-11.2	-3.3	0.2	-10.0	-0.8	0.1
COc1ccc2c3c([nH]c2c1)[C@H](CO)NCC31CCN(C(=O)Nc2ccc(F)cc2F)CC1	76.2*	·	0.1	·	3.3	0.5
